Data published in ChEMBL document CHEMBL1821666, “Anti-inflammatory principles from Cordyceps sinensis” (J Nat Prod, 2011).
Values after ≈ are worked out from the molar mass of the structure shown. Active and inactive are the calls of the source. The rule behind the calls is not given here.

Assays:
[1] = Antioxidant activity assessed DPPH scavenging activity; type: functional
Summary of the method: (§1)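 DPPH free-radical scavenging was measured in a cell-free system, with IC50 determined. Constituents were also screened at 500 μM.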

[2] = (§2) Anti-inflammatory activity in human neutrophils assessed as inhibition of FMLP/CB-induced elastase release; type: functional, cell-based; settings: Neutrophil
Summary of the method: (§3)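 Human neutrophils were activated with FMLP plus cytochalasin B (FMLP/CB). IC50 is the concentration giving 50% inhibition of the response. Values are mean ± SEM, n = 3–4.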

[3] = Antioxidant activity assessed DPPH scavenging activity at 500 uM; type: functional; summary of the method: as §1
[4] = (§4) Anti-inflammatory activity in human neutrophils assessed as inhibition of FMLP/CB-induced superoxide anion generation; type: functional, cell-based; settings: Neutrophil; summary of the method: as §3
[5] = Anti-inflammatory activity in human neutrophils assessed as inhibition of FMLP/CB-induced elastase release at 10 ug/mL; type: functional; settings: Neutrophil
Summary of the method: (§5)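 Human neutrophils were activated with FMLP/CB. Percentage inhibition of the response was measured with samples at 10 μg/mL. Values are mean ± SEM, n = 3–4, and significance was tested against the control value.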

[6] = Anti-inflammatory activity in human neutrophils assessed as inhibition of FMLP/CB-induced superoxide anion generation at 10 ug/mL; type: functional; settings: Neutrophil; summary of the method: as §5
Neutrophil [7] = assay: as §2; type: functional, cell-based; summary of the method: as §3
Neutrophil [8] = assay: as §4; type: functional, cell-based; summary of the method: as §3

SMILES	inhibition [3]	also measured
O=c1c(-c2ccc(O)c(O)c2)coc2cc(O)ccc12		IC50 [1]: 32 µM
CC(C)[C@@H](C)/C=C/[C@@H](C)[C@H]1CC[C@H]2C3=CC=C4C[C@@H](O[C@@H]5O[C@H](CO)[C@@H](O)[C@H](O)[C@H]5O)CC[C@]4(C)[C@H]3CC[C@]12C	inactive	IC50 [2]: 5.62 µg/mL (≈ 10.1 µM); IC50 [4]: 5.42 µg/mL (≈ 9.7 µM)
CC(C)C[C@@H]1NC(=O)[C@@H]2CC[C@@H](O)N2C1=O	inactive	
CC(C)[C@@H]1NC(=O)[C@@H]2CCCN2C1=O	inactive	
Cc1occc(=O)c1O	inactive	
O=C(O)c1cc2c([nH]c3ccccc32)c(-c2ccc(CO)o2)n1	inactive	
O=C(O)c1ccco1	inactive	
O=C1C[C@H](O)[C@@H](CO)O1	inactive	
O=C1N[C@@H](Cc2ccc(O)cc2)C(=O)N2CCC[C@@H]12	inactive	
O=C1N[C@@H](Cc2ccccc2)C(=O)N2CCC[C@@H]12	inactive	
O=C1O[C@H]([C@@H](O)CO)C(O)=C1O [ASCORBIC ACID]		IC50 [1]: 38.6 µM
O=c1c(-c2ccc(O)cc2)coc2cc(O)ccc12 [DAIDZEIN]	inactive	IC50 [4]: 6.19 µg/mL (≈ 24.3 µM)
COc1cc(/C=C/C(=O)O[C@H]2CC[C@]34C[C@]35CC[C@]3(C)[C@@H]([C@H](C)CCC=C(C)C)CC[C@@]3(C)[C@@H]5CC[C@H]4C2(C)C)ccc1O [GAMMA ORYZANOL]	inactive	inhibition at 10 µg/mL [5]: 41.6%; inhibition at 10 µg/mL [6]: 28.2%
COc1ccc2c(c1)c(CC(=O)O)c(C)n2C(=O)c1ccc(Cl)cc1 [INDOMETHACIN]	inactive	IC50 [2]: 32 µg/mL (≈ 89.4 µM); IC50 [4]: 38.3 µg/mL (≈ 107 µM)
OCc1ccc(-c2nccc3c2[nH]c2ccccc23)o1 [PERLOLYRIN]	inactive	inhibition (Neutrophil [7]): Dose-dependent effect; IC50 [2]: 1.68 µg/mL (≈ 6.36 µM); inhibition (Neutrophil [8]): Dose-dependent effect; IC50 [4]: 0.45 µg/mL (≈ 1.7 µM)
